# Reference: ChEMBL document CHEMBL4387794, “Constituents of the Edible Leaves of Melicope pteleifolia with Potential Analgesic Activity” (J Nat Prod, 2019)
# Active and inactive are the calls of the source. The calls are words filed in the database; no cut-off is given here.
# Key:
# HaCaT [1] = test: Antipyretic activity in human HaCaT cells assessed as inhibition of TNFalpha-induced PGE2 production at 50 uM pre-incubated for 2 hrs before TNFalpha stimulation for 24 hrs by ELISA; format: functional, cell-based
# Method in brief: (§1)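 HaCaT keratinocytes, seeded at 1.5 × 10^5 cells/well and grown overnight, then serum-starved 12 h. Pretreated with compounds for 2 h, then stimulated 24 h with 20 ng/mL TNF-α; unstimulated cells as negative control. Supernatant PGE2 quantified by ELISA, absorbance 450 nm. Means ± SD of three independent experiments.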
# HaCaT [2] = test: Antipyretic activity in human HaCaT cells assessed as inhibition of TNFalpha-induced PGE2 production at 100 uM pre-incubated for 2 hrs before TNFalpha stimulation for 24 hrs by ELISA; format: functional, cell-based; method in brief: as §1
# HaCaT [3] = test: Cytotoxicity in human HaCaT cells assessed as reduction in cell viability at 100 uM incubated for 2 4 hrs by MTT assay; format: cell-based
# Method in brief: (§2)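 MTT viability in HaCaT cells seeded at 10^4 cells/well. After 12 h, compounds added in serum-free medium for 24 h, then MTT 4 h. Formazan dissolved in DMSO, absorbance read at 550 nm. Triplicate wells, experiments repeated at least three times.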
# HaCaT [4] = test: Cytotoxicity in human HaCaT cells assessed as reduction in cell viability at 50 uM incubated for 2 4 hrs by MTT assay; format: cell-based; method in brief: as §2
# Mus musculus = test: Antipyretic activity in ICR mouse assessed as suppression of LPS-induced febrile response measured at 10 mg/kg, po administered 30 mins before LPS injection and measured up to 6 hrs post LPS injection; format: functional, organism-based
# Method in brief: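 Male 8-week-old ICR mice, 5 per group, reverse 12 h light/dark cycle. Compound suspended in 0.5% carboxymethyl cellulose, given orally 30 min before i.p. LPS (0.5 mg/kg in pyrogen-free PBS). Baseline rectal Tb from six readings over 2 h, then Tb followed to 6 h post-LPS. Each hour compared to LPS group, Student t-test, p < 0.05.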
# [5] = 50 uM, in the assay text read “at 50 uM” for “at 100 uM”
Compound,inhibition (HaCaT [1]),inhibition (HaCaT [2]; [5]),Activity (HaCaT [3]),Activity (HaCaT [4]),inhibition (HaCaT [2]; 100 uM),Activity (Mus musculus)
COc1cc(/C=C/C(=O)OC[C@H]2O[C@@H](c3c(O)c(C(C)=O)c(O)c([C@@H]4O[C@H](COC(=O)/C=C/c5ccc(O)c(OC)c5)[C@@H](O)[C@H](O)[C@H]4O)c3O)[C@H](O)[C@@H](O)[C@@H]2O)ccc1O,Active,Active,Toxic,Non-Toxic,,
COc1cc(/C=C/C(=O)OC[C@H]2O[C@@H](c3c(O)c(C(C)=O)c(O)c([C@@H]4O[C@H](COC(=O)/C=C/c5ccc(O)cc5)[C@@H](O)[C@H](O)[C@H]4O)c3O)[C@H](O)[C@@H](O)[C@@H]2O)ccc1O,Active,Active,Toxic,Non-Toxic,,
CC(=O)c1c(O)c([C@@H]2O[C@H](CO)[C@@H](O)[C@H](O)[C@H]2O)c(O)c([C@@H]2O[C@H](COC(=O)/C=C/c3ccc(O)cc3)[C@@H](O)[C@H](O)[C@H]2O)c1O,Active,,Non-Toxic,,Active,
CC(=O)c1c(O)c([C@@H]2O[C@H](CO)[C@@H](O)[C@H](O)[C@H]2O)c(O)c2c1O[C@@]1(C2)O[C@H](CO)[C@H](O)[C@@H]1O,Active,,Non-Toxic,,Active,
CC(=O)Oc1ccccc1C(=O)O,,,,,Active,
CC(=O)c1c(O)c([C@@H]2O[C@H](CO)[C@@H](O)[C@H](O)[C@H]2O)c(O)c2c1O[C@]1(C2)O[C@H](CO)[C@@H](O)[C@@H]1O,Active,,Non-Toxic,,Active,
CC(=O)c1c(O)c([C@@H]2O[C@H](CO)[C@@H](O)[C@H](O)[C@H]2O)c(O)c2c1O[C@]1(C2)O[C@H](CO)[C@@H](O)[C@H]1O,Active,,Non-Toxic,,Active,
CC(=O)c1c(O)c([C@@H]2O[C@H](CO)[C@@H](O)[C@H](O)[C@H]2O)c(O)c([C@@H]2O[C@H](COC(=O)[C@H]3[C@H](C(=O)OC[C@H]4O[C@@H](c5c(O)c(C(C)=O)c(O)c([C@@H]6O[C@H](CO)[C@@H](O)[C@H](O)[C@H]6O)c5O)[C@H](O)[C@@H](O)[C@@H]4O)[C@@H](c4ccc(O)cc4)[C@@H]3c3ccc(O)cc3)[C@@H](O)[C@H](O)[C@H]2O)c1O,Active,,Non-Toxic,,Active,
CC(=O)c1c(O)c([C@@H]2O[C@H](CO)[C@@H](O)[C@H](O)[C@H]2O)c(O)c([C@@H]2O[C@H](COC(=O)c3ccccc3)[C@@H](O)[C@H](O)[C@H]2O)c1O,Active,,Non-Toxic,,Active,
CC(=O)c1c(O)c([C@@H]2O[C@H](COC(=O)/C=C/c3ccc(O)cc3)[C@@H](O)[C@H](O)[C@H]2O)c(O)c([C@@H]2O[C@H](COC(=O)/C=C/c3ccc(O)cc3)[C@@H](O)[C@H](O)[C@H]2O)c1O,Active,,Non-Toxic,,Active,
CC(=O)c1c(O)c([C@@H]2O[C@H](CO)[C@@H](O)[C@H](O)[C@H]2O)c(O)c2c1O[C@@]1(C2)O[C@@H](CO)[C@H](O)[C@H]1O,Active,,Non-Toxic,,Active,
CC(=O)c1c(O)c([C@@H]2O[C@H](CO)[C@@H](O)[C@H](O)[C@H]2O)c(O)c2c1O[C@@]1(C2)O[C@H](CO)[C@@H](O)[C@@H]1O,Active,,Non-Toxic,,Active,
CC(=O)c1c(O)c([C@@H]2O[C@H](CO)[C@@H](O)[C@H](O)[C@H]2O)c(O)c([C@@H]2O[C@H](CO)[C@@H](O)[C@H](O)[C@H]2O)c1O,Active,,Non-Toxic,,Active,Active
COc1cc(/C=C/C(=O)OC[C@H]2O[C@@H](c3c(O)c(C(C)=O)c(O)c([C@@H]4O[C@H](CO)[C@@H](O)[C@H](O)[C@H]4O)c3O)[C@H](O)[C@@H](O)[C@@H]2O)ccc1O,Active,,Non-Toxic,,Active,
